In assay [1] the test system is MDA-MB-468. The assay is described as follows: Antiproliferative activity against human MDA-MB-468 cells measured after 48 hrs under normoxic condition by MTT assay. It is filed as functional, cell-based. The settings on record: MDA-MB-468, 48 h.
In assay [2] the test system is MDA-MB-468. Kind of assay: Antiproliferative activity against human MDA-MB-468 cells measured after 48 hrs under CoCl2-induced hypoxic condition by MTT assay. The class given is functional, cell-based. The following applies: MDA-MB-468, 48 h.
For assay [3], the system named is MCF7. Kind of assay: Induction of cell cycle arrest in human MCF7 cells assessed as decrease in S phase population at IC50 concentration incubated for 24 hrs by PI/RNase staining based flow cytometric analysis. It is filed as functional. In a few lines:
(§1)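 Cells were washed in ice-cold PBS, fixed in ice-cold 70% ethanol, treated with 100 µg/mL RNase and stained with 40 µg/mL PI. DNA content was read by flow cytometry, with sub-G1 compared against control.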

The next assay deals with HOP-62. Kind of assay: Antitumor activity against human HOP62 cells assessed as cell growth inhibition at 10 uM incubated for 48 hrs by sulforhodamine B assay. It is filed as functional. The settings on record: read-out: GI. The essentials:
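NCI Drug Evaluation Branch protocol: primary single-dose screen at 10 μM across a 57-line human cancer panel. Drug exposure is 48 h. Cell growth and viability are read by sulforhodamine B assay. Data are given as a mean graph of percent growth of treated cells and reported as percentage growth inhibition (GI%).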

The next assay deals with Carbonic anhydrase 1 (Homo sapiens, UniProt P00915). The assay is described as follows: Inhibition of recombinant human carbonic anhydrase 1 preincubated with enzyme for 15 mins by phenol red dye based stopped flow CO2 hydrase assay.
The subject of assay [4] is MCF7. The assay is described as follows: Induction of cell cycle arrest in human MCF7 cells assessed as accumulation at G2/M phase at IC50 concentration incubated for 24 hrs by PI/RNase staining based flow cytometric analysis. It is filed as functional. In a few lines: as §1
Assay [5] deals with MCF7. Kind of assay: Antiproliferative activity against human MCF7 cells measured after 48 hrs under normoxic condition by MTT assay. It is filed as functional, cell-based. The settings on record: MCF7, 48 h.
The target of a further assay is CDK9/cyclin T1 (Homo sapiens, UniProt P50750). The assay is described as follows: Inhibition of human full-length N-terminal GST/His6-tagged CDK9 (1 to 372 residues)/His6-tagged Cyclin-T1 (1 to 726 residues) expressed in sf9 cells using (YSPTSPS)2KK peptide as substrate in presence of [gamma33P]ATP.
Assay [6] deals with MCF7. The assay is described as follows: Induction of apoptosis in human MCF7 cells assessed as early apoptotic cells by Annexin V-FITC/propidium iodide staining based flow cytometric analysis (reference value: 0.47 %). The class given is functional.
For assay [7], the system named is MCF7. Kind of assay: Induction of apoptosis in human MCF7 cells assessed as fold increase in apoptotic cells by Annexin V-FITC/propidium iodide staining based flow cytometric analysis relative to control. It is filed as functional.
The subject of assay [8] is MCF7. Kind of assay: Antiproliferative activity against human MCF7 cells measured after 48 hrs under CoCl2-induced hypoxic condition by MTT assay. The following applies: MCF7, 48 h. It is filed as functional, cell-based.

Here are results for two molecules from ChEMBL document CHEMBL4680175, “Sulfonamide-based ring-fused analogues for CAN508 as novel carbonic anhydrase inhibitors endowed with antitumor activity: Design, synthesis, and in vitro biological evaluation” (Eur J Med Chem, 2020).

Molecules are shown by their SMILES. Calls of active or inactive are those of the source. No cut-off for these calls is given here. Bounds are passed on as bounds.

Sequence of Carbonic anhydrase 1 (P00915 whole entry): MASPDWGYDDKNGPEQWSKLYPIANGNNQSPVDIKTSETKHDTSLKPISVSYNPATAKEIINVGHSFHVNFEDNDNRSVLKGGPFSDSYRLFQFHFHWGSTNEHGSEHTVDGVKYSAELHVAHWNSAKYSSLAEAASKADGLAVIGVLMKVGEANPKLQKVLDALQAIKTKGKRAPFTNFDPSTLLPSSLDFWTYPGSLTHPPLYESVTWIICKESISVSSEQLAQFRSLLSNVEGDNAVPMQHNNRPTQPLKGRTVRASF
Sequence of CDK9/cyclin T1 (O60563 whole entry, the tested form may be a part): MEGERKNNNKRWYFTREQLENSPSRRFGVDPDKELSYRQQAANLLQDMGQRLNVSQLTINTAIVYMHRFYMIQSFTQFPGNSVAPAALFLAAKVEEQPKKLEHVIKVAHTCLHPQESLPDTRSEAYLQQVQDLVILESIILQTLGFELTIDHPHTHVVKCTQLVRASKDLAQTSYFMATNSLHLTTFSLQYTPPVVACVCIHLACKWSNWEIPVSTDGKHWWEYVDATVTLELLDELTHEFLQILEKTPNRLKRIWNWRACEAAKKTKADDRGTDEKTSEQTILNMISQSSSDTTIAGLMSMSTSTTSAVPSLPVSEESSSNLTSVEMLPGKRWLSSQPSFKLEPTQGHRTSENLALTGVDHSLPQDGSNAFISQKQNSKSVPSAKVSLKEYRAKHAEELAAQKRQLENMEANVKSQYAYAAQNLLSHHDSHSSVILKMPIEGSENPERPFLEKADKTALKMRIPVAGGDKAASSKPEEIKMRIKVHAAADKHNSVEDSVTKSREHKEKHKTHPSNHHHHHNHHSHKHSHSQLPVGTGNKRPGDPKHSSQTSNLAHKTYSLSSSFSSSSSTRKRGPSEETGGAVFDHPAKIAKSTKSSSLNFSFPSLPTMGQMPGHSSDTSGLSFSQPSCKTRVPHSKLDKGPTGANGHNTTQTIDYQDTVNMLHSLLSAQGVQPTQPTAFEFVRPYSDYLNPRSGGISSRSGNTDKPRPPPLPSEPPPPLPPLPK
Sequence of CDK9/cyclin T1 (P50750 whole entry, the tested form may be a part): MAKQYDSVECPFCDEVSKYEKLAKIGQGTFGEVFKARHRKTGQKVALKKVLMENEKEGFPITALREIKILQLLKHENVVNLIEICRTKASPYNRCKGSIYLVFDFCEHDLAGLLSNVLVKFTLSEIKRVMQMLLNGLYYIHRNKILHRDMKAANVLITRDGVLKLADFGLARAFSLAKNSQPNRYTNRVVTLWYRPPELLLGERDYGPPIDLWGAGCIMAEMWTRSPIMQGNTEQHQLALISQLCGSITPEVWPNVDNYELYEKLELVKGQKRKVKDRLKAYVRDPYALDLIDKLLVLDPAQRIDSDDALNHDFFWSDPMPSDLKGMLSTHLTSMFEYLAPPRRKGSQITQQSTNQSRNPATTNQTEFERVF

Take `N#Cc1c(-c2ccc(F)cc2)nc2c(/N=N/c3ccc(S(N)(=O)=O)cc3)c(N)nn2c1N`: the IC50 was 5.38 µM with MDA-MB-468 [1]; 11.3 µM with MDA-MB-468 [2]; 2.96 µM with MCF7 [5]; over 12.5 µM at CDK9/cyclin T1; 7.73 µM in the assay with MCF7 [8]. Further, the result with MCF7 [3] and with MCF7 [4] was Active. Further, in the assay on HOP-62, the inhibition of growth at 10 µM is 21%. Moreover, the Ki on Carbonic anhydrase 1 turned out to be 2.44 µM. For the same molecule, the Activity with MCF7 [6] was found to be 6.58%. Further, the “fold change (FC)” value with MCF7 [7] came to 23.

As to `N#Cc1c(-c2ccc(Cl)cc2)nc2c(/N=N/c3ccc(S(N)(=O)=O)cc3)c(N)nn2c1N`, the IC50 in the assay on MDA-MB-468 [1] is 11.4 µM; with MDA-MB-468 [2] it was 19.6 µM; in the assay with MCF7 [5], 2.07 µM; on CDK9/cyclin T1 it was over 12.5 µM; with MCF7 [8] it was 10.3 µM. Moreover, the result in the assay with MCF7 [3] and with MCF7 [4] was Active. Further, the inhibition of growth at 10 µM in the assay on HOP-62 was 24%. On Carbonic anhydrase 1, the Ki came to 2.25 µM. The Activity with MCF7 [6] is 5.88%. The “fold change (FC)” value in the assay on MCF7 [7] came to 18.
